Measured values of several laboratories.
Protocols differ between the studies behind these lines.
Cell line: NCI-H226
Observed: cell growth or viability

COc1ccc(C(=O)/C=C/c2cc3c(cc2Br)OCO3)cc1S(N)(=O)=O — GI50 (SRB; 48 h): 2.8 µM
COC(=O)/C=C/C=C/c1ccc2c(c1)OCO2 — IC50 (SRB): 99.1 µM
CCCCc1n(Cc2ccc3ccccc3n2)cc[n+]1Cc1ccc2ccccc2n1 — TGI (SRB): 13.6 µM
O=C(/C=C/C=C/c1ccc2c(c1)OCO2)N1CCCCC1 — IC50 (SRB): 83.7 µM
CCCc1n(Cc2ccc3ccccc3n2)cc[n+]1Cc1ccc2ccccc2c1 — TGI (SRB): 7.6 µM
CC(=O)O[C@H]1C(=O)[C@@]2(C)[C@H]([C@H](OC(=O)c3ccccc3)[C@]3(O)C[C@H](OC(=O)[C@H](O)[C@@H](NC(=O)c4ccccc4)c4ccccc4)C(C)=C1C3(C)C)[C@]1(OC(C)=O)CO[C@@H]1C[C@@H]2O — IC50 (SRB): 0.0043 µM
CCc1n(Cc2ccc3ccccc3n2)cc[n+]1Cc1ccc2ccccc2n1 — TGI (SRB): 30.8 µM
COc1ccc(C(=O)/C=C/c2cccc3ccccc23)cc1S(N)(=O)=O — GI50 (SRB; 48 h): 3.1 µM
COc1ccc(-c2ccc(-c3ccc(C(=N)N)nc3)s2)cc1 — GI50 (SRB): 1.81 µM
S=C([S][Au-][P+](CCCCCC[P+]([Au-][S]C(=S)n1cccn1)(c1ccccc1)c1ccccc1)(c1ccccc1)c1ccccc1)n1cccn1 — GI50 (SRB): 6.63 µM
COc1ccc(C(=O)/C=C/c2ccccc2Br)cc1S(N)(=O)=O — inhibition (SRB; 10 µM): 79%
COc1cc([C@@H]2c3cc4c(cc3[C@@H](O[C@@H]3O[C@@H]5CO[C@@H](C)O[C@H]5[C@H](O)[C@H]3O)[C@H]3COC(=O)[C@H]23)OCO4)cc(OC)c1O — IC50 (MTT; 72 h): 0.39 µM
O=C1NC(=NCc2cccs2)S/C1=C\c1ccc2ncccc2c1 — IC50: > 10 µM
COc1ccc(C(=O)/C=C/c2cccc(Br)c2)cc1S(N)(=O)=O — GI50 (SRB; 48 h): 2.8 µM
O=c1[nH]cc(S(=O)(=O)Nc2cccc(-c3nnc(-c4cccc(Cl)c4)o3)c2)c(=O)[nH]1 — IC50 (MTT; 24 h): 7.7 µM
Cc1n(Cc2ccc3ccccc3n2)cc[n+]1Cc1ccc2ccccc2c1 — TGI (SRB): 10.9 µM
COc1ccc(C(=O)/C=C/c2ccc(Cl)c(Cl)c2)cc1S(N)(=O)=O — GI50 (SRB; 48 h): 3 µM
